The values below come from ChEMBL document CHEMBL1833840, “RGD mimetics containing phthalimidine fragment as novel ligands of fibrinogen receptor” (Bioorg Med Chem Lett, 2011).

For one assay, the system named is Platelet. Nature of the assay: Inhibition of ADP-induced platelet aggregation in human platelet rich plasma by Borns method. The class given is functional. An outline of the steps:
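Human platelet-rich plasma stimulated with ADP, with aggregation followed by Born's method.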

For assay [1], the target named is Integrin alpha-IIb/beta-3 (Homo sapiens) (UniProt P08514). As to the kind of experiment: Displacement of FITC-labeled fibrinogen from alphaIIbbeta3 in human platelets.
Integrin alpha-IIb/beta-3 (Homo sapiens), sequence (P08514 whole entry, looked up): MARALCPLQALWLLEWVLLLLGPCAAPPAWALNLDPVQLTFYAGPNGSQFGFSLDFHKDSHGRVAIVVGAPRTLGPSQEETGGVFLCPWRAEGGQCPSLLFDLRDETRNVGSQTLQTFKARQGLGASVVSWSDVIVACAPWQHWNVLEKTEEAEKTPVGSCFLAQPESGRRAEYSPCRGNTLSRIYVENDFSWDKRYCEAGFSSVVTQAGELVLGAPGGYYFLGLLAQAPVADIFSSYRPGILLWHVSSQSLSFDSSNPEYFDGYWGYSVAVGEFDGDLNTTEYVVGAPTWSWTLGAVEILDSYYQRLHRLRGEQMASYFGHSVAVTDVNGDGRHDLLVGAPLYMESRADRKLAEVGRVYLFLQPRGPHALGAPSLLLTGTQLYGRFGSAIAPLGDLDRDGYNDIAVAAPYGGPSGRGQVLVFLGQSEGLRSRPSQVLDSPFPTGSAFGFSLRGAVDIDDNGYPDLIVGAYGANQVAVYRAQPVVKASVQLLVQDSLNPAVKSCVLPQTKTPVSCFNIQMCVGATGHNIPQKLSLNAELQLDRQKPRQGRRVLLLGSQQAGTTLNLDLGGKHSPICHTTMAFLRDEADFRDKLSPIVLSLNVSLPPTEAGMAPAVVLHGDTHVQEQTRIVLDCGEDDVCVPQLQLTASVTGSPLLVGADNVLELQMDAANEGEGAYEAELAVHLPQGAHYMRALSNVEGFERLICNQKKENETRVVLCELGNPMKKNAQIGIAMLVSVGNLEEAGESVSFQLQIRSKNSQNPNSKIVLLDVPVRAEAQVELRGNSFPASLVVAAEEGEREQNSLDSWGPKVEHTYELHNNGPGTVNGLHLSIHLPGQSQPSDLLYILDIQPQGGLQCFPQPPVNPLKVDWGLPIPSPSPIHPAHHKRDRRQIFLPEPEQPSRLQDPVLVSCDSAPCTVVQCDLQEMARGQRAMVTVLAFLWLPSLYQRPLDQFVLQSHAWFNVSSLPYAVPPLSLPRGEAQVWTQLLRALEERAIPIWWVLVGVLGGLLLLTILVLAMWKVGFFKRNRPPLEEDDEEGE

As for `O=C(O)CN1Cc2ccc(NC(=O)c3ccc(C4CCNCC4)cc3)cc2C1=O`, the IC50 in the assay with Platelet turned out to be 24000 nM; in assay [1], 270 nM.

With `O=C(O)CN1Cc2ccc(NC(=O)c3ccc4c(c3)CNCC4)cc2C1=O`, the results for the half-inhibitory concentration (IC50) (in the assay with Platelet; in assay [1]) were 120000 nM and 1200 nM, respectively. `O=C(O)CCN1Cc2ccc(NC(=O)CCCC3CCNCC3)cc2C1=O`: the IC50 is 5900 nM with Platelet and 5.5 nM in assay [1]. `O=C(O)CCN1Cc2ccc(NC(=O)c3ccc(C4CCNCC4)cc3)cc2C1=O`: the figures for the concentration for half-maximal inhibition (IC50) (with Platelet; in assay [1]) were 9600 nM and 6.8 nM, respectively. In the assay with Platelet, `O=C(O)CCN1Cc2ccc(NC(=O)c3ccc(N4CCNCC4)cc3)cc2C1=O` registered an IC50 of 540 nM. In the case of `O=C(O)CCN1Cc2ccc(NC(=O)c3ccc4c(c3)CNCC4)cc2C1=O`, the half-inhibitory concentration (IC50) in the assay with Platelet was 1100 nM; in assay [1], 6.5 nM. For `O=C(O)CCCN1Cc2ccc(NC(=O)CCCC3CCNCC3)cc2C1=O`, half-maximal inhibition with Platelet (IC50) required 51000 nM.

In the case of `O=C(O)CCCN1Cc2ccc(NC(=O)c3ccc(C4CCNCC4)cc3)cc2C1=O`, the half-inhibitory concentration (IC50) with Platelet came to 410000 nM. On the same count and under the same terms, the figure for `O=C(O)CCCN1Cc2ccc(NC(=O)c3ccc4c(c3)CNCC4)cc2C1=O` is 330000 nM. On to `O=C(O)CCNC(=O)CCNC(=O)c1ccc2c(c1)CNCC2`, for which the concentration for half-maximal inhibition (IC50) in the assay with Platelet amounted to 1100 nM; in assay [1], 22 nM. As to `Cc1ccc(S(=O)(=O)N[C@@H](CNC(=O)Cc2cn(CCCC3CCNCC3)c3ccccc23)C(=O)O)cc1`, in the assay with Platelet, the half-maximal inhibitory concentration (IC50) was 4500 nM. Same read-out and setting: the figure for `N=C(N)c1ccc(C(=O)Nc2ccc3c(c2)CCN(CC(=O)O)C3)cc1` is 90 nM; for `O=C(O)CN1Cc2ccc(NC(=O)CCCC3CCNCC3)cc2C1=O` it is 66000 nM; for `O=C(O)CCNC(=O)c1ccc2c(c1)C(=O)N(CCC1CCNCC1)C2` it is 25 nM. On to `CC(CC(=O)O)N1Cc2ccc(NC(=O)CCCC3CCNCC3)cc2C1=O` (racemic), for which the IC50 turned out to be 5400 nM with Platelet and 350 nM in assay [1]. For the compound `CC(CC(=O)O)N1Cc2ccc(NC(=O)c3ccc(C4CCNCC4)cc3)cc2C1=O` (racemic), inhibition in the assay on Platelet was half-maximal at 6200 nM (IC50). With `CC(CC(=O)O)N1Cc2ccc(NC(=O)c3ccc(N4CCNCC4)cc3)cc2C1=O` (racemic), the IC50 was found to be 3740 nM in the assay with Platelet and 37 nM in assay [1]. For the compound `CC(CC(=O)O)N1Cc2ccc(NC(=O)c3ccc4c(c3)CNCC4)cc2C1=O` (racemic), the 50% inhibitory concentration (IC50) in the assay on Platelet worked out at 86 nM; in assay [1] it was 6.5 nM.
